# Reference: ChEMBL document CHEMBL4706770, “SD-91 as A Potent and Selective STAT3 Degrader Capable of Achieving Complete and Long-Lasting Tumor Regression” (ACS Med Chem Lett, 2021)
# Active and inactive are the calls of the source. The calls are words filed in the database; no cut-off is given here.
# Experiments:
# [1] = Stability of compound in buffer pH 8 assessed as conversion to (2-(((5S,8S,10aR)-8-(((S)-5-amino-1-(benzhydrylamino)-1,5-dioxopentan-2-yl)carbamoyl)-3-(8-(2-(2,6-dioxopiperidin-3-yl)-1-oxoisoindolin-4-yl)oct-7-ynoyl)-6-oxodecahydropyrrolo[1,2-a][1,5]diazocin-5-yl)carbamoyl)-1H-indole-5-carbonyl)phosphonic acid by measuring half life at 37 degC by LC/MS/MS analysis; type: physicochemical
# How it was run: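 SD-36 incubated in pH 8 buffer at 37 °C; percentages of parent and hydrolysis products followed over time; half-life of conversion derived from the time course.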
# [2] = target: Protein cereblon/Signal transducer and activator of transcription 2 (Homo sapiens) (UniProt Q96SW2+P52630); assay: Protac activity at CRBN/STAT2 in human SUP-M2 cells […] at 0.25 to 100 uM incubated for 4 hrs by Western blot analysis; type: cell-based; details: SUPM2, dose lower 0.25 µM
# [3] = target: Protein cereblon/Signal transducer and activator of transcription 5A (Homo sapiens) (UniProt P42229+Q96SW2); assay: Protac activity at CRBN/STAT5 in human SU-DHL-1 cells […] at 0.25 to 100 uM incubated for 4 hrs by Western blot analysis; type: cell-based; details: dose lower 0.25 µM
# [4] = Drug uptake in SCID mouse xenografted with human MOLM16 cells assessed as (2-(((5S,8S,10aR)-8-(((S)-5-amino-1-(benzhydrylamino)-1,5-dioxopentan-2-yl)carbamoyl)-3-(8-(2-(2,6-dioxopiperidin-3-yl)-1-oxoisoindolin-4-yl)oct-7-yno yl)-6-oxodecahydropyrrolo[1,2-a][1,5]diazocin-5-yl)carbamoyl)-1H-indole-5-carbonyl)phosphonic acid level in plasma at 50 mg/kg, iv measured after 1 hrs by LC-MS/MS; type: ADME, organism-based; details: in vivo
# How it was run: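 SCID mice bearing MOLM-16 xenografts given a single iv dose of 50 mg/kg. Concentrations of parent and hydrolysis product measured in plasma (ng/mL) and tumor tissue (ng/g) at 1, 6 and 24 h.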
# [5] = target: T1, Protein cereblon/Signal transducer and activator of transcription 1-alpha/beta (Homo sapiens) (UniProt P42224+Q96SW2); assay: In vivo protac activity at CRBN/STAT1 degradation in SCID mouse xenografted with human MOLM16 cells assessed as reduction in STAT1 in tumor tissue at 50 mg/kg, iv measured after 24 hrs by immunoblotting analysis; type: functional, organism-based
# How it was run: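 SCID mice bearing MOLM-16 tumors given a single iv dose of 50 mg/kg or dosing vehicle. Tumor lysates immunoblotted for STAT3, STAT1 and STAT6 at time points from 1 h to at least 24 h.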
# [6] = target: Protein cereblon/Signal transducer and activator of transcription 4 (Homo sapiens) (UniProt Q96SW2+Q14765); assay: Protac activity at CRBN/STAT4 in human SUP-M2 cells assessed as STAT4 degradation at 0.25 to 100 uM incubated for 4 hrs by Western blot analysis; type: cell-based; details: SUPM2, dose 0.25-100 µM
# [7] = Drug metabolism buffer pH 4 assessed as conversion to 5-amino-4-(4-(8-((5S,8S,10aR)-8-((S)-5-amino-1-(benzhydrylamino)-1,5-dioxopentan-2-ylcarbamoyl)-6-oxo-5-(5-(phosphonocarbonyl)-1H-indole-2-carboxamido)octahydropyrrolo[1,2-a][1,5]diazocin-3(4H)-yl)-8-oxooct-1-ynyl)-1-oxoisoindolin-2-yl)-5-oxopentanoic acid measured upto 100 hrs by LC/MS/MS analysis; details: time hrs <=100
# How it was run: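 Parent compound incubated in buffer at pH 4 or pH 8, at room temperature or 37 °C. Percentages of the parent, the hydrolysis product and the glutarimide ring-opened product followed over time, up to 96 h.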
# [8] = Drug metabolism buffer pH 4 assessed as conversion to (2-(((5S,8S,10aR)-8-(((S)-5-amino-1-(benzhydrylamino)-1,5-dioxopentan-2-yl)carbamoyl)-3-(8-(2-(2,6-dioxopiperidin-3-yl)-1-oxoisoindolin-4-yl)oct-7-ynoyl)-6-oxodecahydropyrrolo[1,2-a][1,5]diazocin-5-yl)carbamoyl)-1H-indole-5-carbonyl)phosphonic acid by measured after 96 hrs at 37 degC by LC/MS/MS analysis
# [9] = target: T1, Protein cereblon/Signal transducer and activator of transcription 1-alpha/beta (Homo sapiens); assay: Protac activity at CRBN/STAT1 in human SUP-M2 cells […] at 0.25 to 100 uM incubated for 4 hrs by Western blot analysis; type: cell-based; details: SUPM2, dose lower 0.25 µM
# [10] = target: T2, Signal transducer and activator of transcription 1-alpha/beta (Homo sapiens, UniProt P42224); assay: Binding affinity to human recombinant STAT1 assessed as dissociation constant incubated for 15 mins by biolayer interferometry
# T2 sequence (P42224 whole entry): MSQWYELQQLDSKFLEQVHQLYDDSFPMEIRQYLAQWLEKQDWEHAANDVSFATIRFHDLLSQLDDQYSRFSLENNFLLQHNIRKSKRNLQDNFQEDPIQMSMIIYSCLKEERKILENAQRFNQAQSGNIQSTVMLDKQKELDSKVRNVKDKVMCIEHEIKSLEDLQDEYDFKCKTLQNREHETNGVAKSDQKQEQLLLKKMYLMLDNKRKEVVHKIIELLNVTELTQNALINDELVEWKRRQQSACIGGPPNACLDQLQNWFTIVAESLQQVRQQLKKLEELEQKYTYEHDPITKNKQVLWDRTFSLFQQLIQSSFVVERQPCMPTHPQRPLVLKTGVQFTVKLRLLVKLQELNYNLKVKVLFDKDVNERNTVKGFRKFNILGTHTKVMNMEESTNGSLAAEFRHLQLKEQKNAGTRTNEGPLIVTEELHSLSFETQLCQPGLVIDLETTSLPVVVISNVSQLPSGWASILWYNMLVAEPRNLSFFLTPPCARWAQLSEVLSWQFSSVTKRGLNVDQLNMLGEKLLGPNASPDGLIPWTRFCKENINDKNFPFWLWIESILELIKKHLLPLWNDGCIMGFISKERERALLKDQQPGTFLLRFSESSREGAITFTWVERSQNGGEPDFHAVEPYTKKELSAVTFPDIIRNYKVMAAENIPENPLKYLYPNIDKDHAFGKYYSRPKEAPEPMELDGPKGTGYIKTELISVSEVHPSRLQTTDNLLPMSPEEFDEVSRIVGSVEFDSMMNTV
# How it was run: (§1)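 Biolayer interferometry with recombinant human STAT1, STAT2, STAT3, STAT4, STAT5A, STAT5B or STAT6 proteins containing their SH2 domain. Compound run in 2× serial dilutions from 200 nM. Kd taken from steady-state fitting of equilibrium responses against concentration using a 1:1 binding model.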
# [11] = Toxicity in SCID mouse xenografted with human MOLM16 cells assessed as toxic effects at 25 to 50 mg/kg, iv for 65 days; type: organism-based; details: in vivo, 1560 h, dose 25-50 mg/kg, time 65 day
# How it was run: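 SCID mice bearing MOLM-16 xenografts dosed intravenously at 25 or 50 mg/kg on a weekly schedule; vehicle 10% PEG400/90% PBS; body weight and tumor volume measured every 2 days; signs of toxicity monitored during and after treatment.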
# [12] = Antitumor activity against human MOLM16 cells xenografted in SCID mouse assessed as tumor growth at 25 mg/kg, iv administered weekly measured after 2 weeks relative to control; type: functional
# How it was run: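 SCID mice bearing MOLM-16 xenografts given compound iv once weekly at 25 or 50 mg/kg. Tumor volume and body weight measured every 2 days. Growth inhibition expressed against vehicle-treated controls.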
# [13] = target: Signal transducer and activator of transcription 2 (Homo sapiens, UniProt P52630); assay: Binding affinity to human recombinant STAT2 assessed as dissociation constant incubated for 15 mins by biolayer interferometry; how it was run: as §1
# Signal transducer and activator of transcription 2, sequence (P52630 whole entry): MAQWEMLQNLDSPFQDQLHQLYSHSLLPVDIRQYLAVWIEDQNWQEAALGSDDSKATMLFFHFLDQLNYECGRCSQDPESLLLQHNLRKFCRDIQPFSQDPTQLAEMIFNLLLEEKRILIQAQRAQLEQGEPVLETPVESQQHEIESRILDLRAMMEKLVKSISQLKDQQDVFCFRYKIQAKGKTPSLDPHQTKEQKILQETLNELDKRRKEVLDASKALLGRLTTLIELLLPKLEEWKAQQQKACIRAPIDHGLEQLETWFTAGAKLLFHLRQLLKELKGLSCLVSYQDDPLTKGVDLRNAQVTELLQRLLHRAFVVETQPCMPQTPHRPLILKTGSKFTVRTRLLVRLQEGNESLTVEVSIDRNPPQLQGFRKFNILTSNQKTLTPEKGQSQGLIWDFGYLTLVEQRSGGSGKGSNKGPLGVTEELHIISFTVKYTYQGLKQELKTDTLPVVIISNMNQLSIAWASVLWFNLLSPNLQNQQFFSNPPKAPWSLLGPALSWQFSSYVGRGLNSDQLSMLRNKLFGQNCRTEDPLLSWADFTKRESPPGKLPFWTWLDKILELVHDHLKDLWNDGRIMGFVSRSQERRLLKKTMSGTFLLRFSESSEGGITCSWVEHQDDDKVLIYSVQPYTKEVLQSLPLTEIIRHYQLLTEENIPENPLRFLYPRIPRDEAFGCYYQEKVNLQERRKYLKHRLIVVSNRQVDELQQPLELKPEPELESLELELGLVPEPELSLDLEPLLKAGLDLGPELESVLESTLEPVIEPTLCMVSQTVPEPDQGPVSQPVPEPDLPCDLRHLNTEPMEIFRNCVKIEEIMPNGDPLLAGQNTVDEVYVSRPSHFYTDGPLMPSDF
# Protein cereblon/Signal transducer and activator of transcription 5A (Homo sapiens), sequence (P42229 whole entry, looked up): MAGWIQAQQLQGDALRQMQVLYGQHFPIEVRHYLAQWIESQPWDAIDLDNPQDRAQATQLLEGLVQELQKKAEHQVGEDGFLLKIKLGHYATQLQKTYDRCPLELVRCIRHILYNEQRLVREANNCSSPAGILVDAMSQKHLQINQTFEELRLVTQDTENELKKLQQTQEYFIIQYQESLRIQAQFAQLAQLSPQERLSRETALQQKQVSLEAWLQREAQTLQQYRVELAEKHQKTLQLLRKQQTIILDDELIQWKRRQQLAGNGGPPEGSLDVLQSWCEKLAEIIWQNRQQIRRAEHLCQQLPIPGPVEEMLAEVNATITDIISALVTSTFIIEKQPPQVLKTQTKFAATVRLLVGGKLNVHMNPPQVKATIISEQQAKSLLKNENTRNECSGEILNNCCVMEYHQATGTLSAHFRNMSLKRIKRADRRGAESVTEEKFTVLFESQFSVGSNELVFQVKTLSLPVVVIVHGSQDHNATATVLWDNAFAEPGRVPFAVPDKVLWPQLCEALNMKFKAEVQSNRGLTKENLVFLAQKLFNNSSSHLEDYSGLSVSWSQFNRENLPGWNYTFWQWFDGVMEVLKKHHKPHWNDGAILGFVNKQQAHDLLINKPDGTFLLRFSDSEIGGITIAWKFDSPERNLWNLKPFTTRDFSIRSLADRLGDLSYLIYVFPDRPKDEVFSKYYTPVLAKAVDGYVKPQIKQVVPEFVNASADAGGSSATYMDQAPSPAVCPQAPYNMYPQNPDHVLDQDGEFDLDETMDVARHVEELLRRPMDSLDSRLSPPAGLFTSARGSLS
# Protein cereblon/Signal transducer and activator of transcription 5A (Homo sapiens), sequence (Q96SW2 whole entry, looked up): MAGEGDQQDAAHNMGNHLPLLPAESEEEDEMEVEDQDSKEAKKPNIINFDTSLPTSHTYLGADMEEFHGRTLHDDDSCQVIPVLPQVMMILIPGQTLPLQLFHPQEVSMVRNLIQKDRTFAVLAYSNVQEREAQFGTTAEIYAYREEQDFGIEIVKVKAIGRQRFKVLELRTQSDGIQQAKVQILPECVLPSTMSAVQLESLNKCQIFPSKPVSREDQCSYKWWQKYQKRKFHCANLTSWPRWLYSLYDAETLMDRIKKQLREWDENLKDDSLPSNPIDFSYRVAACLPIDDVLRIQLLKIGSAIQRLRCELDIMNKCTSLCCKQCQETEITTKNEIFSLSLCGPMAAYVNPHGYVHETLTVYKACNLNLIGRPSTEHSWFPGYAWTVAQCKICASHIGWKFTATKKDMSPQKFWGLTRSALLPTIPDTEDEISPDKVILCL
# Protein cereblon/Signal transducer and activator of transcription 2 (Homo sapiens), sequence (P52630 whole entry, looked up): as the sequence (P52630 whole entry) above
# Protein cereblon/Signal transducer and activator of transcription 2 (Homo sapiens), sequence (Q96SW2 whole entry, looked up): as the sequence (Q96SW2 whole entry, looked up) above
# Protein cereblon/Signal transducer and activator of transcription 4 (Homo sapiens), sequence (Q14765 whole entry, looked up): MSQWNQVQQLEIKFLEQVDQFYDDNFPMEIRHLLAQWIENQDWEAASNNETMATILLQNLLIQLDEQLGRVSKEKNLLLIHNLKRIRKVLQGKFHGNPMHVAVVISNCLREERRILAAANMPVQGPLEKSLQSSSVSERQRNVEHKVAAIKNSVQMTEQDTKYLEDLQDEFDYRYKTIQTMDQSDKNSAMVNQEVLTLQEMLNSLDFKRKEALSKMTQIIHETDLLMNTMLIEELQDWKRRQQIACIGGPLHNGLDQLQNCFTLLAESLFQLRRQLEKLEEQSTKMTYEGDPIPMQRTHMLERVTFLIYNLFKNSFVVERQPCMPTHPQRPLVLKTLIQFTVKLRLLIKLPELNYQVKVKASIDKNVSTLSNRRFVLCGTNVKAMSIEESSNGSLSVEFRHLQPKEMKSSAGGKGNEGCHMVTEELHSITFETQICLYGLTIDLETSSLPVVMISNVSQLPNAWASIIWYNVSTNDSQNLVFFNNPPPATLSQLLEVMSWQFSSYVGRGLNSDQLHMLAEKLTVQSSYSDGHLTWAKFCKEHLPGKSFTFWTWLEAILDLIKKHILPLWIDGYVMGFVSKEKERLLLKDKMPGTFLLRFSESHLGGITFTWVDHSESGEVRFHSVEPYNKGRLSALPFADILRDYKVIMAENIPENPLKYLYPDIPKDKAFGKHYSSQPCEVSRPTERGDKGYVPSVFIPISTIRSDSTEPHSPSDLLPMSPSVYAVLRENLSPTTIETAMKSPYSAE
# Protein cereblon/Signal transducer and activator of transcription 4 (Homo sapiens), sequence (Q96SW2 whole entry, looked up): as the sequence (Q96SW2 whole entry, looked up) above
Structure (SMILES),t1/2 [1] [h],Activity [2],Activity [3],Drug uptake [4] [ng/mL],Activity [5],Activity [6],Drug metabolism [7],Drug metabolism [8] [%],Activity [9],Kd [10] [nM],Activity [11],Activity [12] [%],Kd [13] [nM]
NC(=O)CC[C@H](NC(=O)[C@@H]1CC[C@@H]2CCN(C(=O)CCCCCC#Cc3cccc4c3CN(C3CCC(=O)NC3=O)C4=O)C[C@H](NC(=O)c3cc4cc(C(F)(F)P(=O)(O)O)ccc4[nH]3)C(=O)N21)C(=O)NC(c1ccccc1)c1ccccc1 (stereo partly drawn),4,inactive,inactive,48476,inactive,inactive,Metabolite not detected,25,inactive,–,–,–,–
NC(=O)CC[C@H](NC(=O)[C@@H]1CC[C@@H]2CCN(C(=O)CCCCCC#Cc3cccc4c3CN(C3CCC(=O)NC3=O)C4=O)C[C@H](NC(=O)c3cc4cc(C(=O)P(=O)(O)O)ccc4[nH]3)C(=O)N21)C(=O)NC(c1ccccc1)c1ccccc1 (stereo partly drawn),–,–,–,–,–,–,–,–,–,> 10,Non-Toxic,87,> 10
